Experimental data gathered from unrelated publications.
Protocols differ between the studies behind these lines.
Medium: plasma

SMILES	system	setting	AUC(0-t)
CC(C)(O)c1ccccc1-c1ccc2[nH]c(/C=C/c3ccc(C(F)(F)F)cc3)nc2c1	male human	oral, 225 mg, single dose, fasted	5740 ng·h/mL
C[C@@H](Oc1ccc(S(C)(=O)=O)cc1C(=O)N1C[C@@H]2C[C@]2(c2cc(C(F)(F)F)on2)C1)C(F)(F)F	human	oral, 25 mg, fasted	10.8 µM·h
Oc1cc(O)c2c(c1)O[C@@H](c1ccc(O)c(O)c1)[C@@H](O)C2	human	oral, 100 mg, single dose	14.2 ng·h/mL
Cc1nc(NC(=O)N2CCC[C@H]2C(N)=O)sc1-c1ccnc(C(C)(C)C(F)(F)F)c1	human	oral, 90 mg, patients	7600 ng·h/mL
C[C@@H](Nc1cc(F)cc(F)c1)c1cc(C(=O)N(C)C)cc2c(=O)cc(N3CCOCC3)oc12	human	oral, 180 mg, single dose, patients	6710 ng·h/mL
COc1cc2c(Nc3ccc(Br)cc3F)ncnc2cc1OCC1CCN(C)CC1	human	oral, 85 mg/m², multiple doses, patients	15500 ng·h/mL
CO[C@@H]1[C@H](OC(=O)N2CC(CCN3CCOCC3)C2)CC[C@]2(CO2)[C@H]1[C@@]1(C)O[C@@H]1CC=C(C)C	human	subcutaneous, 2.4 mg, single dose, healthy volunteers	8.07 ng·h/mL
CC(=O)Oc1ccccc1C(=O)O	human	oral, 650 mg, healthy volunteers	2630 ng·h/mL
C[C@@H]1COCCN1c1cc(C2([S@](C)(=N)=O)CC2)nc(-c2cc[nH]c3nccc2-3)n1	human	oral, 20 mg, single dose, patients	6770 ng·h/mL
CCOc1cc2ncc(C#N)c(Nc3ccc(OCc4ccccn4)c(Cl)c3)c2cc1NC(=O)/C=C/[C@H]1CCCN1C	human	oral, 80 mg, single dose	357 ng·h/mL
CC(C)n1cc(C#N)c2cc(-n3cc(C(=O)O)cn3)ccc21	human	oral, 400 mg, single dose, fasted, healthy volunteers	91500 ng·h/mL
FC(F)(F)c1ccc(CNc2ccc(Cc3c[nH]c4ncc(Cl)cc34)cn2)cn1	human	oral, 1200 mg, multiple doses, patients	29500 ng·h/mL
O=C(O)C[C@H](O)C[C@H](O)/C=C/c1c(C2CC2)nc2ccccc2c1-c1ccc(F)cc1	human	oral, 2 mg, single dose, fasted, healthy volunteers, tablet	243 ng·h/mL
COCCOc1cnc2ccn([C@H](C)c3nnc4c(F)cc(-c5cnn(C)c5)cn34)c(=O)c2c1	human	oral, 25 mg, multiple doses, once daily, patients	5990 ng·h/mL
CCNCCCNC/C=C\CNCCCNCC	human	intravenous, 150 mg, patients, infusion	473 ng·h/mL
C[C@@]1(c2cc(NC(=O)c3ccc(C#N)cn3)ccc2F)C=CSC(N)=N1	human	oral, 30 mg, single dose	2510 ng·h/mL
O=C(/C=C/c1cccc(S(=O)(=O)Nc2ccccc2)c1)NO	human	intravenous, 2000 mg/m², patients	85200 ng·h/mL
C#Cc1cccc(Nc2ncnc3cc(OCCOC)c(OCCOC)cc23)c1	human	oral, 50 mg, patients	12.5 µM·h
OC[C@H]1O[C@@H](c2ccc(Cl)c(Cc3ccc(O[C@H]4CCOC4)cc3)c2)[C@H](O)[C@@H](O)[C@@H]1O	human	oral, 10 mg, single dose	1.63 µM·h
Nc1cc(C(F)(F)F)c(-c2cc(N3CCOCC3)nc(N3CCOCC3)n2)cn1	human	oral, 100 mg/day, patients	8800 ng·h/mL
CO[C@H]1CC[C@H](N2C(=O)CNc3ncc(-c4ccc(C(C)(C)O)nc4)nc32)CC1	human	oral, 30 mg, multiple doses, patients	1440 ng·h/mL
COc1ccc([C@@H]2CN(C(=O)[C@@H](O)CO)C[C@@]2(C)[C@@H](C)O)cc1OC1CN(c2ccc(C)cn2)C1	human	oral, 5 mg, single dose, healthy volunteers	1590 ng·h/mL
COc1cc2c(cc1OC)CN(CCc1ccc(NC(=O)c3cc(OC)c(OC)cc3NC(=O)c3cnc4ccccc4c3)cc1)CC2	human	intravenous, 1.5 mg/kg, patients	10.5 µM·h
COc1cc(N2CCC(N3CCN(C)CC3)CC2)ccc1Nc1ncnc(Nc2ccccc2S(=O)(=O)C(C)C)n1	human	oral, 200 mg, multiple doses, patients	9170 ng·h/mL
NS(=O)(=O)c1ccc(NC(=O)Nc2ccc(F)cc2)cc1	human	oral, 500 mg, multiple doses, once daily	62200 ng·h/mL
CCCCC1=NC2(CCCC2)C(=O)N1Cc1ccc(-c2ccccc2S(=O)(=O)Nc2noc(C)c2C)c(COCC)c1	human	oral, 200 mg, single dose, fasted, healthy volunteers	58100 ng·h/mL
